Test [1] deals with T1, Polyunsaturated fatty acid 5-lipoxygenase (Rattus norvegicus) (UniProt P12527).
T1 sequence (whole entry): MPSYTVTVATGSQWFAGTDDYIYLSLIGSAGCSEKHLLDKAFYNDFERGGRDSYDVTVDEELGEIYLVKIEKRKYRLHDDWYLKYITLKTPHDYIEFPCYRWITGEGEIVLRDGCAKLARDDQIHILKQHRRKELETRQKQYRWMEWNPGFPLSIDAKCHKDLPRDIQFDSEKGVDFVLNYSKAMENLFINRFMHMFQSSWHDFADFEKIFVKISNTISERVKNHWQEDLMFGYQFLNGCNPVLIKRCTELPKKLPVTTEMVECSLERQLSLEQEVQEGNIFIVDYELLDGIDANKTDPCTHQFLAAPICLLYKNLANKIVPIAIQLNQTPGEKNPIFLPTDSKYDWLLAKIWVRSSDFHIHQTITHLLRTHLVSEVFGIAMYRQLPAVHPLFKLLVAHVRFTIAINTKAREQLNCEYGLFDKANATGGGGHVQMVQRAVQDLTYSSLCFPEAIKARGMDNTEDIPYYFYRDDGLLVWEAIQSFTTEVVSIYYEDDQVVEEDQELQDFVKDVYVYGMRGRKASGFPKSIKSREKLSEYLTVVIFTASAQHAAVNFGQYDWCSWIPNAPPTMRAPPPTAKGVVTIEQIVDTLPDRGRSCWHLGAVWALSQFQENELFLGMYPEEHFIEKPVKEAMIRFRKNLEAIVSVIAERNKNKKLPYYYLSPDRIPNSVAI
The test is described as follows: Ex vivo inhibition of LTB4 production in rat blood following 50 mg/kg p.o. The arrangement: dose 50 mg/kg. The format is functional, organism-based. Particulars: at 50 mg/kg; call rule not given here. The method, boiled down: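 Male Sprague-Dawley rats (225–275 g), fasted 18 h, given test compound orally at 50 mg/kg; controls got vehicle; five rats per compound. At 2 h, anesthetized; heparinized blood from vena cava. Blood (1.0 mL) stimulated with A23187 (30 μM), 30 min, 37 °C; plasma LTB4 by radioimmunoassay. Percent inhibition from mean treated vs mean control; Wilcoxon rank sum.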

The species entered for test [2] is Rattus norvegicus. The test is described as follows: In vitro inhibition of LTC4/D4 (leukotriene) production in rat peritoneal mononuclear cells. The test is classed as functional, cell-based. The method, boiled down: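 Rat peritoneal mononuclear cells challenged with calcium ionophore A23187 in presence of cysteine. Initial screen at 10 μg/mL, duplicate determinations, expressed as percent of control. IC50 from follow-up testing, interpolated from log dose–response plot. LTC4/D4 measured by guinea pig ileum bioassay (atropinized, mepyramine-treated) or, later, LTC4-selective radioimmunoassay.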

The species named for test [3] is Rattus norvegicus. The experiment in a line: Ex vivo inhibition of LTB4 production was determined. The test is classed as functional, organism-based. The method, boiled down:
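Male Sprague-Dawley rats (225–275 g), fasted 18 h, given 50 mg/kg orally in 1.0 mL solution; controls received 1.0 mL vehicle; five rats per compound. Heparinized vena cava blood taken 2 h post-dose under anesthesia; 1.0 mL stimulated with A23187 (30 μM) 30 min at 37 °C. Plasma LTB4 by radioimmunoassay; percent inhibition from group mean vs control mean; Wilcoxon rank sum statistics.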

[4] abbreviates: Rattus norvegicus, read-out: IC50.

Take `CCCCc1ccc2c(OC(C)=O)c(CC)c(CC)c(OC)c2c1`: in test [1], the inhibition is 17%. Further, the IC50 in the test filed under Rattus norvegicus [2] (setting [4]) was 0.94 µM.
Take `CCCCc1c(CC)c(OC(C)=O)c2ccccc2c1OC`: in the test filed under Rattus norvegicus [2] (setting [4]), the IC50 is 1.13 µM.
Still for that read-out and setting: as for `CCCCC1=CC(=O)c2occc2C1=O`, the figure is 2.05 µM.
In the case of `CCCCC1=CC(=O)c2ccccc2C1=O`, the IC50 in the test filed under Rattus norvegicus [2] (setting [4]) is 2.24 µM.
The same measure, in the same setting: the result for `CCCCc1cc(OC)c2occc2c1OC(C)=O` reads 0.11 µM.
With `CCc1c(CC)c(OC(C)=O)c2c(C)ccc(C)c2c1OC`, the inhibition in test [1] was found to be 50.6%. Besides, the IC50 in the test listed under Rattus norvegicus [2] (setting [4]) came out at 13 µM.
Take `CCCCc1cc(OC)c2ccccc2c1OC`: the IC50 in the test filed under Rattus norvegicus [2] (setting [4]) turned out to be 40.9 µM.
`CCCCCc1c(C(=O)OCC)c(OC)c2ccccc2c1OC(C)=O`: in the test filed under Rattus norvegicus [2] (setting [4]), the IC50 was found to be 0.94 µM.
On the same count and under the same terms, as for `CCCCc1c(C)c(OC)c2ccccc2c1OC(C)=O`, the figure is 0.2 µM; as for `COc1cc(-c2ccccc2)c(OC(C)=O)c2ccn(C)c12`, 3.86 µM.
`CCCCc1cc(OC)c2c(C)ccc(C)c2c1OC(C)=O`: in test [1], the inhibition turned out to be 19.1%. The IC50 in the test listed under Rattus norvegicus [2] (setting [4]) was 7.35 µM.
In turn, `O=C1C=CC(=O)c2ccccc21` yielded a 50% inhibitory concentration (IC50) in the test listed under Rattus norvegicus [3] of under 20 µM.
Consider `CCCCc1cc(OC)c2ccc(OC)cc2c1OC(C)=O`, for which the IC50 in the test filed under Rattus norvegicus [2] (setting [4]) stood at 1.38 µM.
In the case of `CCOC(=O)c1c(-c2ccccc2)c(OC(C)=O)c2ccccc2c1OC`, the IC50 in the test filed under Rattus norvegicus [2] (setting [4]) came to 5.81 µM.
With `CCc1c(CC)c(OC(C)=O)c2cc(OC)ccc2c1OC`, in the test filed under Rattus norvegicus [2] (setting [4]), the IC50 came out at 0.69 µM.
For `COc1c(C)c(-c2ccccc2)c(O)c2ccoc12`, the IC50 in the test filed under Rattus norvegicus [2] (setting [4]) was 1.25 µM.
On the same count and under the same terms, as for `CCCCc1c(C)c(OC)c2c(ccn2C)c1OC(C)=O`, the figure is 0.76 µM.
Same read-out and setting: the result for `CCCCc1cc(OC)c2sccc2c1O` reads 1.05 µM.
Take `CCOc1c(C(C)O)c(OC)c2ccccc2c1OC` (stereo unspecified): in the test listed under Rattus norvegicus [2] (setting [4]), the IC50 stood at 86 µM.
Take `CCCCc1cc(OC)c2ccccc2c1OC(C)=O` [BUNAPROLAST]: in test [1], the inhibition came out at 61.1%. Further, the IC50 in the test listed under Rattus norvegicus [2] (setting [4]) came out at 0.44 µM.
Consider `CCCCc1cc(OC)c2c(C)c(C)c(C)c(C)c2c1OC(C)=O`, for which the inhibition in test [1] stood at 41.2%. Moreover, the IC50 in the test listed under Rattus norvegicus [2] (setting [4]) amounted to 44.1 µM.
With `COc1cc(-c2ccccc2)c(O)c2ccoc12`, the 50% inhibitory concentration (IC50) in the test listed under Rattus norvegicus [2] (setting [4]) turned out to be 2.2 µM.
For `COc1c(-c2ccccc2)c(-c2ccccc2)c(OC(C)=O)c2ccccc12`, in the test filed under Rattus norvegicus [2] (setting [4]), the IC50 is 11 µM.
In the case of `CCCCc1cc(OC)c2c(C)cc(C)c(C)c2c1OC(C)=O`, in test [1], the inhibition stood at 35.4%. Also, the IC50 in the test listed under Rattus norvegicus [2] (setting [4]) was 11.9 µM.
For `CCCCc1cc(OC)c2c(C)cccc2c1OC(C)=O` the same measures were 31.8% and 0.62 µM.
Consider `CCCCCc1c(C(=O)OCC)c(OC(C)=O)c2ccccc2c1OC`, for which, in the test filed under Rattus norvegicus [2] (setting [4]), the IC50 is 8.92 µM.
`CCCc1c(CCC)c(OC(C)=O)c2ccccc2c1OC`: the IC50 in the test filed under Rattus norvegicus [2] (setting [4]) came to 1.43 µM.
Still for that read-out and setting: the result for `CCc1c(CC)c(OC)c2c(ccn2C)c1OC(C)=O` reads 2.03 µM.
For `CCCCc1cc(OC)c2c(OC)cccc2c1OC(C)=O`, in test [1], the inhibition came to 17.5%. Besides, in the test listed under Rattus norvegicus [2] (setting [4]), the IC50 is 0.26 µM.
For `CCc1c(CC)c(OC(C)=O)c2c(C)c(C)cc(C)c2c1OC` the same measures were 14.7% and 15.7 µM.
`CCc1c(CC)c(OC)c2c(OC)cccc2c1OC(C)=O`: the IC50 in the test filed under Rattus norvegicus [2] (setting [4]) was 0.89 µM.
For `COc1c(-c2ccccc2)c(-c2ccccc2)c(OC(C)=O)c2ccn(C)c12`, the IC50 result in the test filed under Rattus norvegicus [2] was “Not Active”.
On to `CCc1c(CC)c(OC(C)=O)c2ccccc2c1OC`, for which the inhibition in test [1] came to 74.8%. In the test filed under Rattus norvegicus [2] (setting [4]), the IC50 was found to be 0.4 µM.
As for `CCCCc1cc(OC)c2c(ccn2C)c1OC(C)=O`, the concentration for half-maximal inhibition (IC50) in the test listed under Rattus norvegicus [2] (setting [4]) worked out at 0.72 µM.
On the same count and under the same terms, as for `CCOC(=O)c1c(CC)c(OC)c2ccccc2c1OC(C)=O`, the figure is 3.76 µM; as for `CCCCc1cc(OC)c2ccccc2c1O`, 1.47 µM; as for `CCOC(=O)c1c(CC)c(OC(C)=O)c2ccccc2c1OC`, 1.16 µM.
As to `C=Cc1c(OCC)c(OC)c2ccccc2c1OC`, the IC50 entry in the test filed under Rattus norvegicus [2] was “Not Active”.
For the compound `CCCCc1c(CCCC)c(OC)c2occc2c1O`, the IC50 in the test filed under Rattus norvegicus [2] (setting [4]) is 1.15 µM.
With `CCc1c(CC)c(OC)c2c(C)cccc2c1OC(C)=O`, in test [1], the inhibition was determined as 40.6%. Also, in the test filed under Rattus norvegicus [2] (setting [4]), the IC50 came to 0.83 µM.
As for `CCCCc1cc(OC)c2occc2c1O`, the IC50 in the test listed under Rattus norvegicus [2] (setting [4]) turned out to be 11.9 µM.
`CCCCc1cc(OC)c2sccc2c1OC(C)=O`: the IC50 in the test filed under Rattus norvegicus [2] (setting [4]) was determined as 0.46 µM.
Consider `CCCCc1c(CC)c(OC)c2ccccc2c1OC(C)=O`, for which the IC50 in the test listed under Rattus norvegicus [2] (setting [4]) was 0.99 µM.
With `CCOc1c(C(C)O[Si](C)(C)C(C)(C)C)c(OC(C)=O)c2ccccc2c1OC` (stereo unspecified), the IC50 in the test filed under Rattus norvegicus [2] (setting [4]) came to 23.9 µM.
In the case of `CCCCc1c(C)c(OC(C)=O)c2ccn(C)c2c1OC`, the IC50 in the test filed under Rattus norvegicus [2] (setting [4]) was 0.76 µM.
For the compound `CCCCc1ccc2c(OC(C)=O)c(CCCC)cc(OC)c2c1`, the inhibition in test [1] was 19.2%. Besides, the IC50 in the test listed under Rattus norvegicus [2] (setting [4]) was found to be 0.48 µM.
With `COc1c(-c2ccccc2)c(-c2ccccc2)c(O)c2ccoc12`, the IC50 in the test filed under Rattus norvegicus [2] (setting [4]) came to 4.39 µM.
On to `CCCCc1c(CCCC)c(OC(C)=O)c2ccccc2c1OC`, for which the inhibition in test [1] stood at 29.2%. Moreover, in the test listed under Rattus norvegicus [2] (setting [4]), the IC50 stood at 6.02 µM.
For the compound `CCCCc1cccc2c(OC)c(CC)c(CC)c(OC(C)=O)c12`, the inhibition in test [1] was 30.5%. For the same compound, the IC50 in the test listed under Rattus norvegicus [2] (setting [4]) was 14.1 µM.
For `CCc1c(CC)c(OC(C)=O)c2c(C)c(C)c(C)c(C)c2c1OC` the same measures were -4.9% and 37.3 µM.
For `CCCCC1=CC(=O)c2sccc2C1=O`, the IC50 in the test filed under Rattus norvegicus [2] (setting [4]) was determined as 23.5 µM.

(Values after ChEMBL document CHEMBL1124700, “1,4-Dihydronaphthoquinones, hydroindoloquinones, benzofurans, and benzothiophenes as inhibitors of 5-lipoxygenase. Synthesis and structure-activity studies” (J Med Chem, 1990).)
